The source made the active and inactive calls.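 Rule for the calls, unless noted: active = a full or partial loss of lipid-probe fluorescence in the fish gall bladder, intestine or both, judged by eye; inactive = no fluorescence loss, or compound toxic to the fish.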
How the values were obtained:
[1] = inhibitors of TNFa-induced NFkB p65 translocation, primary screen, imaging, HUVEC, MLSMR starter and 10KST1 sets (AID 438;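 active = inhibition above 20% together with a positive visual image hit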;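 note: compound added about 3h40 before a 20 min TNFalpha stimulation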;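 for inhibition: signal is the nuclear over cytoplasmic p65 intensity ratio per well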); details: HUVEC TNFa-induced p65 nuclear translocation; cell count: measured here: nuclei count (cytotoxicity indicator), at 2.08 µM; inhibition: at 2 µM, stronger effect = higher value, 0% TNFa-plus-vehicle, 100% no-TNFa wells
[2] = inhibitors of E-selectin induction by TNFa, primary screen, imaging, HUVEC, immunofluorescence, MLSMR starter and 10KST1 sets (AID 487;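 active = visually confirmed hit in the image check and inhibition above 20%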;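 for inhibition: signal is fraction of cell area covered by stained E-selectin grains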;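 for nuclei count: 100% = median nuclei count of all wells on the same plate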); details: HUVEC TNFalpha-induced E-selectin immunofluorescence imaging, at 2 µM; inhibition: stronger effect = higher value; nuclei count: measured here: cell number, toxicity
[3] = DUSP6 inhibitors restoring Erk phosphorylation by chemical complementation, primary imaging in DUSP6-transfected HeLa (AID 609;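 active = compounds giving at least 50% inhibition in the cell-based MKP-3 phosphatase rescue imaging test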;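 for inhibition: phospho-Erk level distribution per well compared with pooled transfected vehicle control wells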); details: HeLa MKP-3 transfected, phospho-Erk imaging KS statistic, at 10 µM, cells stimulated with TPA for 15 min
[4] = biological target: Dual specificity protein phosphatase 6 (Homo sapiens) (UniProt Q16828); experiment: as above; details: HeLa MKP-3 transfected, phospho-Erk imaging KS statistic; at 10 µM; stronger effect = higher value; cells stimulated with TPA for 15 min
Chain of Dual specificity protein phosphatase 6 (Homo sapiens) (Q16828 whole entry, looked up): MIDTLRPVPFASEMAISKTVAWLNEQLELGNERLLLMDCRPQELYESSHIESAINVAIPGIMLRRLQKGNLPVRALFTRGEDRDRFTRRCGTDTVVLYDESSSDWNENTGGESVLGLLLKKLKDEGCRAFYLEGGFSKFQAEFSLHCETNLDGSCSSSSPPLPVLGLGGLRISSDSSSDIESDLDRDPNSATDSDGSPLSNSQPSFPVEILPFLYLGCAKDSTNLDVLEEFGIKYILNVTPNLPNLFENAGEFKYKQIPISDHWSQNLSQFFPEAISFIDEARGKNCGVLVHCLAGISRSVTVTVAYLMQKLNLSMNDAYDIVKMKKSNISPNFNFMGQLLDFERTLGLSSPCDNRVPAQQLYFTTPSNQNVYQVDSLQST

[5] = biological target: Voltage-gated potassium channel subunit beta-2 (Rattus norvegicus) (UniProt P62483); experiment: KvBeta enzyme negative modulators, primary screen, biochemical, NADPH fluorescence (AID 622;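 active = fluorescence slope higher than the sample average by over 3 SD, cut at about -0.22 in these data, passing the limit was not always enough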;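 note: slope of raw intensity against log time taken from 70 to 1610 s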); details: recombinant KvBeta, 4-cyanobenzaldehyde reduction, at 10 µM, stronger effect = higher value
Chain of Voltage-gated potassium channel subunit beta-2 (Rattus norvegicus) (P62483 whole entry, looked up): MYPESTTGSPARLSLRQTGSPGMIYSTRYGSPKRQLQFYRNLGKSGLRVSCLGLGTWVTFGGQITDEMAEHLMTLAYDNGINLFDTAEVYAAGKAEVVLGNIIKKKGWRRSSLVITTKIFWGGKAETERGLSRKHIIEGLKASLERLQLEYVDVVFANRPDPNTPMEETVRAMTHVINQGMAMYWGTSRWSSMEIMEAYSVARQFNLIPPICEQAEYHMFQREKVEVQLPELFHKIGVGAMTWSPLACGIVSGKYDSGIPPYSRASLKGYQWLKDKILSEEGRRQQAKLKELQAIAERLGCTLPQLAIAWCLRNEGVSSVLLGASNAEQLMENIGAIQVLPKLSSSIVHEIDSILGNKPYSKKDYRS

[6] = biological target: Voltage-gated potassium channel subunit beta-2 (Rattus norvegicus) (UniProt P62483); experiment: KvBeta positive modulators, primary screen, biochemical, NADPH fluorescence (AID 623;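 active = NADPH fluorescence slope more negative than the mean of all samples by about 3 SD, 99.7% confidence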;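 note: fluorescence intensity change per second fitted from 20 to 320 s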); details: Recombinant KvBeta, NADPH fluorescence decrease slope, 10 min; at 10 µM; stronger effect = lower value
[7] = biological target: Muscarinic acetylcholine receptor M4 (Homo sapiens) (UniProt P08173); experiment: compounds altering M4/GIRK thallium flux, either direction, primary screen, M4 allosteric agonist project, cell-based, HEK293 M4/GIRK, BTC-AM (AID 625;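 active = fluorescence slope after compound addition differing from the mean of all tested samples at 99.7% confidence, mostly higher but some lower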;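 note: thallium influx through GIRK channels coupled to M4 in HEK293 cells with BTC-AM dye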); details: at 10 µM, actives lie on both sides
Chain of Muscarinic acetylcholine receptor M4 (Homo sapiens) (P08173 whole entry, looked up): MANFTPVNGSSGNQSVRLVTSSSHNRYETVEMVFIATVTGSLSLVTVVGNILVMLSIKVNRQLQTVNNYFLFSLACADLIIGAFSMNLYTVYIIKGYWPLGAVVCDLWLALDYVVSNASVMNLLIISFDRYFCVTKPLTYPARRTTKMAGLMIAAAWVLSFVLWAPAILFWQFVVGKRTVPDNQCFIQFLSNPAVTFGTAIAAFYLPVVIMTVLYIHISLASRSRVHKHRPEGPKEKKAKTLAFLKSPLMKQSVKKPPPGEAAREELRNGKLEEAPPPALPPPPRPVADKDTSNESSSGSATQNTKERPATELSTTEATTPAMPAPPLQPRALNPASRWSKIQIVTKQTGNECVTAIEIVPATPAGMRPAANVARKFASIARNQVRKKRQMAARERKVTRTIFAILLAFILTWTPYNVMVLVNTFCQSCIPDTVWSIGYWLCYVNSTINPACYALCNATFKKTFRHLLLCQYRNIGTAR
In short: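 Assay system: HEK293 cells with M4 receptor and GIRK channels / Controls: carbachol and DMSO controls / Schedule: 1 h dye loading, 2 min kinetic read / Technique: kinetic fluorescence with BTC-AM dye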

[8] = inhibitors of larval lipid processing in zebrafish, primary screen, whole organism, PED6 fluorescence, gall bladder and intestine (AID 686); details: Zebrafish larvae PED6 lipid processing, fluorescence scoring; screened at 20 µM (by protocol);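 note: larvae 5 to 7 days old with five fish per well; signal comes from phospholipase A2 cleavage of quenched PED6 carried via bile; overnight exposure to compound and PED6 before scoring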
In short: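 Doses: 20 µM single dose. Test system: live zebrafish larvae aged 5-7 days, whole organism. Quantity: five larvae per well. Measured by: By-eye fluorescence microscopy. Reagent: ingested quenched lipid PED6 at 100 nM. Read-out: visual per-well fluorescence inhibition score. Times: overnight exposure of larvae to compound plus PED6.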

[9] = inhibitors of Chlamydomonas gravitaxis, primary screen, whole organism, Chlamydomonas reinhardtii, WT vs cilia-less mutant, absorbance, 96-well (AID 463189;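 active = inhibition at or above 50% relative to wild type and mutant plate controls; inactive = inhibition below 50%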;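 note: 0% = wild type cc124 cells in DMSO and 100% = ciliumless bld1 mutant cells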); details: OD600 absorbance, 2 days, at 10 µM, stronger effect = higher value
[10] = measured here: cell density z-score
[11] = measured here: nuclear c-Myc green intensity z-score
[12] = measured here: nuclear pErk red intensity z-score, stronger effect = higher value

| Structure (SMILES) | cell count [1] | inhibition [1] | inhibition [2] | nuclei count [2] [%] | z-score [3, 10] | z-score [3, 11] | z-score [3, 12] | inhibition [4] | fluorescence slope [5] | NADPH fluorescence slope [6] | fluorescence slope [7] | outcome [8] | inhibition [9] |
| --- | --- | --- | --- | --- | --- | --- | --- | --- | --- | --- | --- | --- | --- |
| CC1(C)CCN(Cc2ccccc2)C1CC#N (stereo not given) | 572 | -1.7% (inactive) | -7.9% (inactive) | 134 | -0.215 | -0.992 | 0.527 | 3.97% (inactive) | -0.353 (inactive) | 8.5e-06 (inactive) | 0.00545 (inactive) | inactive | 34.2% (inactive) |
| Cc1cc2c(C)nc(Cc3ccccc3)nc2o1 | 561 | -5.5% (inactive) | -85.6% (inactive) | 149 | -0.156 | 0.673 | 0.277 | 11.9% (inactive) | -0.438 (inactive) | -7.2e-05 (inactive) | 0.00471 (inactive) | inactive | 16.9% (inactive) |
| CCOC(=O)NC1(C(F)(F)F)C(=O)NC(C)=C1C#N (stereo not given) | 377 | 3.7% (inactive) | 5.5% (inactive) | 129 | -0.0977 | -0.0162 | 0.321 | 3.42% (inactive) | -0.427 (inactive) | -0.000119 (inactive) | 0.00503 (inactive) | inactive | 23.5% (inactive) |
| C/C(NC(=O)c1cccs1)=C1\C(=O)C[C@@H]2[C@H]1C2(C)C | 562 | -1.6% (inactive) | -127% (inactive) | 150 | 0.211 | -0.0395 | -0.0984 | 11.9% (inactive) | -0.392 (inactive) | -6e-05 (inactive) | 0.00498 (inactive) | inactive | -3.09% (inactive) |
| CCN(CC)c1nc(C)c2c(c1C#N)CC(C)(C)OC2 | 491 | -5.9% (inactive) | -142% (inactive) | 118 | -2.08 | 0.916 | -0.636 | 13.4% (inactive) | -0.462 (inactive) | -1.1e-05 (inactive) | 0.00447 (inactive) | inactive | -9.09% (inactive) |
| OCCN=C(c1ccccc1)C12CN3CN(CN(C3)C1)C2 | 568 | -5.7% (inactive) | -133% (inactive) | 150 | 0.238 | -2.23 | 0.262 | 15.4% (inactive) | -0.48 (inactive) | -2.2e-05 (inactive) | 0.0051 (inactive) | inactive | 7.41% (inactive) |
| COc1ccc(/C(O)=C2/C(=O)C(=O)N(CCCN(C)C)C2c2ccc(C)o2)cc1Cl (stereo not given) | 709 | -8.3% (inactive) | -108% (inactive) | 146 | -0.0808 | -0.238 | -0.0387 | -6.48% (inactive) | -0.48 (inactive) | -4.6e-05 (inactive) | 0.0051 (inactive) | inactive | 18.3% (inactive) |
| O=C(Cc1ccc(Cl)cc1)Nc1cccc(-c2nnc(-c3ccco3)o2)c1 | 695 | -4% (inactive) | 32.2% (inactive) | 162 | 0.714 | 1.13 | -0.033 | 7.21% (inactive) | -0.476 (inactive) | -7.5e-05 (inactive) | 0.006 (inactive) | inactive | 5.58% (inactive) |
| COc1ccc(CNc2oc(COc3ccc(Cl)cc3)nc2C#N)cc1 | 484 | 5.8% (inactive) | -33.3% (inactive) | 164 | 0.0253 | 0.364 | 0.0628 | -5.62% (inactive) | -0.474 (inactive) | -3.7e-05 (inactive) | 0.00987 (inactive) | inactive | 2.55% (inactive) |
| Cc1ccccc1N1C(=O)CC(Sc2nnc(-c3ccccc3)o2)C1=O (stereo not given) | 482 | -2.4% (inactive) | -29.2% (inactive) | 177 | -0.982 | -1.28 | 2.47 | 5.95% (inactive) | -0.383 (inactive) | -3.3e-05 (inactive) | 0.00539 (inactive) | inactive | 57.7% (active) |
| O=C(O)C1CC(=O)n2c(nc3ccccc32)S1 (stereo not given) | 608 | -4.4% (inactive) | -24.7% (inactive) | 119 | 0.706 | -1.47 | -0.562 | 3.49% (inactive) | -0.47 (inactive) | -6e-05 (inactive) | 0.00435 (inactive) | inactive | 8.06% (inactive) |
| CCCn1nc(Oc2nc(SC)nc(N(C)C)n2)ccc1=O | 340 | -6.1% (inactive) | -38% (inactive) | 91.9 | 1.7 | -0.0746 | -1.32 | 16.1% (inactive) | -0.491 (inactive) | 3.6e-05 (inactive) | 0.00516 (inactive) | inactive | -11.7% (inactive) |
| COc1cccc(C2=CC(c3ccc(N(C)C)cc3)n3nnnc3N2)c1 (stereo not given) | 525 | 0.8% (inactive) | 27.7% (inactive) | 156 | -0.234 | 1.06 | 0.0937 | 9.91% (inactive) | -0.33 (inactive) | -3.6e-05 (inactive) | 0.00494 (inactive) | inactive | -6.32% (inactive) |
| CCCCc1nc2sc3c(c2c(=O)[nH]1)CCC3 | 691 | 3.3% (inactive) | 8% (inactive) | 129 | -0.915 | 0.812 | -0.126 | -9.53% (inactive) | -0.421 (inactive) | -4e-05 (inactive) | 0.00621 (inactive) | inactive | 34.8% (inactive) |
| Cc1ccc(C2CC(c3cccs3)n3nc(N)nc3N2)cc1 (stereo not given) | 390 | -2% (inactive) | -110% (inactive) | 149 | -0.677 | 0.494 | -0.466 | 3.56% (inactive) | -0.429 (inactive) | -0.000111 (inactive) | 0.00581 (inactive) | inactive | 31.5% (inactive) |
| CCCCc1nc(NCC2CCCO2)c(C#N)c2c1COC(C)(C)C2 (stereo not given) | 380 | -5.9% (inactive) | -69.1% (inactive) | 135 | -0.8 | 1.32 | -1.16 | 31.4% (inactive) | -0.509 (inactive) | -7.2e-05 (inactive) | 0.00404 (inactive) | inactive | -8.27% (inactive) |
| CC(C)CN1C(=O)c2ccc(C(=O)Nc3ccccn3)cc2C1=O | 669 | -5.4% (inactive) | 50% (inactive) | 136 | -1.42 | 1.32 | -0.345 | -11.4% (inactive) | -0.495 (inactive) | -4.7e-05 (inactive) | 0.00831 (inactive) | inactive | -7.05% (inactive) |
| Cc1cc2c(c(=O)o1)C(CC(C)C)C(C#N)=C(N)O2 (stereo not given) | 703 | 2% (inactive) | -144% (inactive) | 167 | -0.228 | -0.296 | -0.119 | -1.12% (inactive) | -0.436 (inactive) | -5.8e-05 (inactive) | 0.00457 (inactive) | inactive | 3.4% (inactive) |
| O=C(NCCCNCc1ccccc1)/C(=N\O)c1ccccc1 | 518 | -4.7% (inactive) | -1% (inactive) | 164 | -0.176 | 1.16 | 0.402 | 15.9% (inactive) | -0.401 (inactive) | -5.4e-05 (inactive) | 0.00368 (inactive) | inactive | 7.18% (inactive) |
| COc1ccccc1-c1nnc2n1N=C(c1ccc(O)c(O)c1)CS2 | 485 | 50.9% (active) | -490% (inactive) | 70.4 | 1.36 | -1.29 | -0.603 | -6.48% (inactive) | -0.429 (inactive) | -1.7e-05 (inactive) | 0.00474 (inactive) | inactive | -2.32% (inactive) |
| Cc1cc(NCCNC2=CC(=O)CCC2)nc2ccccc12 | 473 | -10.2% (inactive) | -41.3% (inactive) | 148 | -0.963 | 1.28 | -0.176 | -3.97% (inactive) | -0.431 (inactive) | -4.6e-05 (inactive) | 0.0072 (inactive) | inactive | -12.8% (inactive) |
| CCOc1cccc(N2C(=O)CC(N(CCc3ccc(OC)c(OC)c3)C(=O)CC)C2=O)c1 (stereo not given) | 586 | -0.6% (inactive) | 2.4% (inactive) | 120 | -0.772 | 0.365 | -1.41 | -7.67% (inactive) | -0.453 (inactive) | -1.2e-05 (inactive) | 0.00547 (inactive) | inactive | -0.122% (inactive) |
| COC(=O)Sc1nc(N2CCOCC2)c2c(c1C#N)CC(C)(C)OC2 | 565 | -2% (inactive) | -116% (inactive) | 132 | 0.0433 | -0.438 | 1.3 | 3.42% (inactive) | -0.49 (inactive) | -0.000143 (inactive) | 0.00476 (inactive) | inactive | 24.4% (inactive) |
| CCN(CC)C(=O)COn1c(SCC(=O)N(CC)CC)nc2ccccc2c1=O | 714 | 1% (inactive) | 10.1% (inactive) | 161 | -0.154 | -0.248 | 0.329 | -1.12% (inactive) | -0.42 (inactive) | -4.1e-05 (inactive) | 0.00498 (inactive) | inactive | -1.16% (inactive) |
| COc1ccc(C(=O)c2ccc(N3CCOCC3)cc2)c(OC)c1 | 624 | -6.6% (inactive) | -21.8% (inactive) | 99.4 | -2.58 | 0.925 | 1.09 | 5.95% (inactive) | -0.488 (inactive) | -6.2e-05 (inactive) | 0.00684 (inactive) | inactive | -11.4% (inactive) |
